Test results published in ChEMBL document CHEMBL1126947, “Synthesis and evaluation of 1-acyl-1,2-bis(methylsulfonyl)-2-(2- chloroethyl)hydrazines as antineoplastic agents” (J Med Chem, 1993).

Columns and labels:
[1] = Rate of decomposition in presence of 10 mM glutathione (GSH); format: ADME
Method in brief: (§1)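 Phenol red acidification (560 nm) was run in 1 mM potassium phosphate, pH 7.4, 37 °C, with 10 mM GSH added and 1 mM drug. Rates assumed 2 H⁺ released per mol during GSH-initiated decomposition. HCl calibration was done in the GSH-containing mixture. The relative rate is the GSH rate divided by the buffer-alone rate.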

[2] = Rate of decomposition in presence of CD-1 mouse serum; format: ADME
Method in brief: (§2)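 Hydrolysis was followed by phenol red acidification (560 nm) at pH 7.4, 37 °C, in weak phosphate buffer containing 2% CD-1 mouse serum. Serum came from female CD-1 mice bled by cardiac puncture: blood from 3 mice was pooled, clotted 30 min at 37 °C, centrifuged, and kept on ice ≤6 h. HCl calibration was done in the serum mixture. The relative rate is the serum rate divided by the buffer rate.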

[3] = Initial rate of decomposition (1 mM) in 1 mM potassium phosphate buffer; format: ADME; conditions: 1000 µM
Method in brief: (§3)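 Decomposition was followed at 37 °C, pH 7.4, by phenol red (20 mg/L) acidification at 560 nm in 1 mM potassium phosphate. Drug was at 1 mM final, added from a DMSO stock. Rates were calculated as 3 H⁺ per mol for acyl compounds, calibrated with HCl standards. The relative rate is the acyl compound rate divided by the reference tris(sulfonyl) rate.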

L1210 [4] = test: Average percent change in body weight against L1210 leukemia in mice at 10 mg/kg; format: functional, Mus musculus
Method in brief: (§4)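 L1210 leukemia, 10⁵ cells ip per recipient mouse (cells from ip passage in CD₂F₁ donors plus culture). Drug ip in 100% DMSO, ≤0.025 mL, once daily ×6 starting 24 h after implantation; groups of 5 mice (5–10 per group per footnote). Toxicity read-out: average percent change in body weight from onset to termination of therapy; vehicle-treated tumor-bearing controls included.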

Mus musculus [5] = test: Compound was tested for percent cures (60-day survivors) in mice at 10 mg/kg; format: functional
Method in brief: (§5)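 L1210 leukemia was passaged in donor CD2F1 mice. Each recipient mouse received 10⁵ cells. Drug was given ip in 100% DMSO once daily for 6 days, starting 24 h after implantation, at 5–20 mg/kg. Groups were 5–10 mice, with vehicle controls. %T/C = mean survival treated/control × 100, excluding cures. Cures = 60-day survivors. Body-weight change during therapy was taken as toxicity.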

Mus musculus [6] = test: Average survival time of treated/control mice X 100 was determined at 10 mg/kg; format: functional; method in brief: as §5
[7] = Relative rate of decomposition is the rate of decomposition of acyl compound to that of rate of decomposition of compound; format: ADME; method in brief: as §3
[8] = Relative rate of decomposition is the rate of decomposition in the presence of 10 mMGSH/rate of decomposition in buffer alone; format: ADME; method in brief: as §1
[9] = Relative rate of decomposition is the rate of decomposition in the presence of 2% serum/rate of hydrolysis in buffer alone.; format: ADME; method in brief: as §2
L1210 [10] = test: Average percent change in body weight against L1210 leukemia in mice at 20 mg/kg; format: functional, Mus musculus; method in brief: as §4
Mus musculus [11] = test: Compound was tested for percent cures (60-day survivors) in mice at 20 mg/kg; format: functional; method in brief: as §5
Mus musculus [12] = test: Average survival time of treated/control mice X 100 was determined at 20 mg/kg; format: functional; method in brief: as §5
B16 = test: Optimal Antitumor Effect was expressed as T-C against B16 i.d. leukemia in mice (i.p.) 100 mg/kg; format: functional, Mus musculus; conditions: route intraperitoneal
M5076 [13] = test: Optimal Antitumor Effect was expressed as % T-C against M5076, sc leukemia in mice (i.v.) 36 mg/kg; format: functional, Mus musculus; conditions: route intravenous
Method in brief: (§6)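 Second M5076 sc experiment in C57BL/6 mice: drug iv in 100% DMSO, fixed 10 μL, every other day ×5 from day 1; eight mice/group. Outputs: %T/C (median survival ratio) and T − C growth delay to 1 g tumor, treated minus control.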

M5076 [14] = test: Optimal Antitumor Effect was expressed as T-C against M5076, sc leukemia in mice (i.v.) 40 mg/kg; format: functional, Mus musculus; conditions: route intravenous
Method in brief: (§7)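 M5076 reticulum cell sarcoma sc in C57BL/6 mice (fragment passage); drug iv in 10% DMSO in saline, 0.01 mL/g, every other day ×5 from day 1; eight mice/group. %T/C from median survival ratio; T − C = difference in median days for treated vs untreated tumors to reach 1 g.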

M5076 [15] = test: Optimal Antitumor Effect was expressed as % T/C against M5076, sc leukemia in mice (i.v.) 20 mg/kg; format: functional, Mus musculus; conditions: route intravenous; method in brief: as §7
M5076 [16] = test: Optimal Antitumor Effect was expressed as % T/C against M5076, sc leukemia in mice (i.v.) 36 mg/kg; format: functional, Mus musculus; conditions: route intravenous; method in brief: as §6
L1210 [17] = test: Average percent change in body weight against L1210 leukemia in mice at 7.5 mg/kg; format: functional, Mus musculus; method in brief: as §4
M109 [18] = test: Optimal Antitumor Effect was expressed as T-C against M109, sc leukemia in mice (i.v.) 30 mg/kg; format: functional, Mus musculus; conditions: route intravenous
Method in brief: (§8)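 M109 lung carcinoma implanted sc (fragments passaged in Balb/c mice); drug iv in 10% DMSO in saline, 0.01 mL/g, every third day ×4 starting day 1. Eight mice/group, ≥3 dose levels. Read-outs: %T/C from median survival, and T − C = difference in median days for treated vs untreated tumors to reach 1 g (1 mm³ = 1 mg).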

M109 [19] = test: Optimal Antitumor Effect was expressed as T-C against M109, sc leukemia in mice (i.v.) 48 mg/kg; format: functional, Mus musculus; conditions: route intravenous
M109 [20] = test: Optimal Antitumor Effect was expressed as T-C against M109, sc leukemia in mice (i.v.) 60 mg/kg; format: functional, Mus musculus; conditions: route intravenous; method in brief: as §8
M109 [21] = test: Optimal Antitumor Effect was expressed as % T/C against M109, ip leukemia in mice (i.p.) 60 mg/kg; format: functional, Mus musculus; conditions: route intraperitoneal
Method in brief: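 M109 lung carcinoma ip in Balb/c-passaged line; drug ip every third day ×4 from day 1, as fine suspension in 10% DMSO in carboxymethylcellulose with Tween 80 (0.5 mL). Eight mice/group, ≥3 dose levels. %T/C = median survival treated/control ×100; deaths before day 10 counted as toxic.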

M109 [22] = test: Optimal Antitumor Effect was expressed as % T/C against M109, sc leukemia in mice (i.v.) 30 mg/kg; format: functional, Mus musculus; conditions: route intravenous; method in brief: as §8
M109 [23] = test: Optimal Antitumor Effect was expressed as % T/C against M109, sc leukemia in mice (i.v.) 32 mg/kg; format: functional, Mus musculus; conditions: route intravenous
M109 [24] = test: Optimal Antitumor Effect was expressed as % T/C against M109, sc leukemia in mice (i.v.) 60 mg/kg; format: functional, Mus musculus; conditions: route intravenous; method in brief: as §8
Mus musculus [25] = test: Compound was tested for percent cures (60-day survivors) in mice at 7.5 mg/kg; format: functional; method in brief: as §5
Mus musculus [26] = test: Average survival time of treated/control mice X 100 was determined at 7.5 mg/kg; format: functional; method in brief: as §5
P388 = test: Optimal Antitumor Effect was expressed as cures/total against P388, ip, leukemia in mice (i.p.) 200 mg/kg; 3/6; format: functional, Mus musculus; conditions: route intraperitoneal
L1210 [27] = test: Average percent change in body weight against L1210 leukemia in mice at 60 mg/kg; format: functional, Mus musculus
Mus musculus [28] = test: Compound was tested for percent cures (60-day survivors) in mice at 60 mg/kg; format: functional

SMILES	Rate of decomposition [1]	Rate of decomposition [2]	Rate of decomposition [3]	Body weight (L1210 [4])	Cures (Mus musculus [5])	Relative rate of decomposition [7]	Relative rate of decomposition [8]	Relative rate of decomposition [9]	other results
CCC(=O)N(N(CCCl)S(C)(=O)=O)S(C)(=O)=O	12.8 (nM of drug) min-1 ml-1	0.45 (nM of drug) min-1 ml-1	<= 0.1 (nM of drug) min-1 ml-1	-6.4%	90%				T/C (Mus musculus [6]): 217%
CS(=O)(=O)N(CCCl)N(C(=O)c1ccccc1)S(C)(=O)=O	227 (nM of drug) min-1 ml-1	7.86 (nM of drug) min-1 ml-1	1.02 (nM of drug) min-1 ml-1			0.11	223	7.7	Body weight (L1210 [10]): -7.7%; Cures (Mus musculus [11]): 20%; T/C (Mus musculus [12]): 160%
CC(=O)N(N(CCCl)S(C)(=O)=O)S(C)(=O)=O	14.5 (nM of drug) min-1 ml-1	0.89 (nM of drug) min-1 ml-1	0.24 (nM of drug) min-1 ml-1			0.03 (nM of drug) min-1 ml-1	60.3	3.7	T-C (B16): 12 days; T-C (M5076 [13]): 20.8 days; T-C (M5076 [14]): 18.3 days; T/C (M5076 [15]): 156%; T/C (M5076 [16]): 122%; Body weight (L1210 [17]): 1%; T-C (M109 [18]): 10.5 days; T-C (M109 [19]): 14.5 days; T-C (M109 [20]): 3 days; T/C (M109 [21]): 231%; T/C (M109 [22]): 128%; T/C (M109 [23]): 136%; T/C (M109 [24]): 133%; Cures (Mus musculus [25]): 80%; T/C (Mus musculus [26]): 341%; Cures/total (P388): 3
CC(C)(C)C(=O)N(N(CCCl)S(C)(=O)=O)S(C)(=O)=O	11 (nM of drug) min-1 ml-1	0.78 (nM of drug) min-1 ml-1	<= 0.1 (nM of drug) min-1 ml-1						Body weight (L1210 [10]): 0%; Cures (Mus musculus [11]): 60%; T/C (Mus musculus [12]): 302%
COCC(=O)N(N(CCCl)S(C)(=O)=O)S(C)(=O)=O	147 (nM of drug) min-1 ml-1	8.57 (nM of drug) min-1 ml-1	2.9 (nM of drug) min-1 ml-1	-8.4%	100%	0.3	50.6	3	
CS(=O)(=O)N(CCCl)N(S(C)(=O)=O)S(C)(=O)=O			9.58 (nM of drug) min-1 ml-1			1			Body weight (L1210 [27]): -7.2%; Cures (Mus musculus [28]): 100%
CCCC(=O)N(N(CCCl)S(C)(=O)=O)S(C)(=O)=O	10.3 (nM of drug) min-1 ml-1	0.34 (nM of drug) min-1 ml-1	<= 0.1 (nM of drug) min-1 ml-1	0%	20%				T/C (Mus musculus [6]): 207%
